Source: BindingDB's records for doi:10.1016/j.ejmech.2021.113333 (Fudan University, 2021)

Target: T1, Signal transducer and activator of transcription 1-alpha/beta (Homo sapiens, UniProt P42224)
T1 sequence (P42224 whole entry): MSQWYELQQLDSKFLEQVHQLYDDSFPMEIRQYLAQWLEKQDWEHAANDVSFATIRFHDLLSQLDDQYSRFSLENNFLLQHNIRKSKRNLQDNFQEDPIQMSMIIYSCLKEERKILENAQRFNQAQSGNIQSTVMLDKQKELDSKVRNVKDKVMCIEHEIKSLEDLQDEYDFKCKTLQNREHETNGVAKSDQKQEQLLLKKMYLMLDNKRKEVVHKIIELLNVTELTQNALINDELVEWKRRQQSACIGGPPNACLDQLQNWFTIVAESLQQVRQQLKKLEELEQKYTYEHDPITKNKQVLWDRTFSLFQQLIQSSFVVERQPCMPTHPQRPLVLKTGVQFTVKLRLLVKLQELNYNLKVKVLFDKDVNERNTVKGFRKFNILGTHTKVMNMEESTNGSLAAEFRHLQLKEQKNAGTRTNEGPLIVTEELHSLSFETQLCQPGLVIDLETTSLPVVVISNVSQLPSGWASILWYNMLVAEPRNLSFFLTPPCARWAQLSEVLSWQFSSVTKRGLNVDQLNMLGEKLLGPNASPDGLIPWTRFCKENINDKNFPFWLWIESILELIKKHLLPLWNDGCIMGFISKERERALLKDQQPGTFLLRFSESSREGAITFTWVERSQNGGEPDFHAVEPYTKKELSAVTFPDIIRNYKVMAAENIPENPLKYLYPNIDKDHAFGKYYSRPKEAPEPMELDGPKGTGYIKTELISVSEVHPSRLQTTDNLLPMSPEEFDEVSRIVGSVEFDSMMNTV
Test: Inhibition of IFN-gamma-induced STAT1 transcriptional activity in human HepG2 cells by luciferase reporter gene assay
Outline: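 STAT1-dependent luciferase reporter assay in HepG2 cells with IFN-γ stimulation; mean ± SD of at least three independent experiments.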

Structure (SMILES)	IC50 [nM]
CCCC(C)Oc1ccc(C(=O)Nc2ccc3nc(SCC(=O)N[C@@H](C)c4ccccc4)sc3c2)c(OC)c1C (some centres not stated)	350
CCCC(C)Oc1ccc(C(=O)Nc2ccc3nc(SCC(=O)N[C@@H](C)c4ccc(OC)cc4)sc3c2)c(OC)c1C (some centres not stated)	320
